The list is not random: actives were taken first. Their share in the collection is about 1.3%.
MLL AF4-AF9 inh = MLL-AF4/AF9 protein interaction inhibition. P42568. AlphaScreen, biotin-AF4 peptide binding to FLAG-AF9. inhibition, % at 10 µM. actives 0.47% (n = 350,000);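 active means every replicate reaching a set inhibition limit, whatever the replicate mean, cut at about 25% in these data; inconclusive means mean inhibition reaches that limit but some replicates miss it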;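 further: 0% = plate neutral control median and 100% = total signal loss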
RAD52 anneal inh = inhibitors of human RAD52 DNA annealing | P43351 | recombinant RAD52 DNA annealing, FRET fluorescence | inhibition, % at 18.7 µM | actives 0.46% (n = 360,000) | AID 651710;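 active means every replicate showing at least 50% inhibition; inconclusive means mean inhibition at least 50% but not in every replicate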
GSIS activator = primary screen for activators of insulin secretion dependent on glucose, INS-1E cells, GLuc reporter luminescence; INS-1E GLuc reporter insulin secretion, 2-3 h; activation, % at 16.6 µM; actives 0.61% (n = 370,000); AID 743287;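 active means lowest replicate activation of at least 40%, so every replicate reaches that level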;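 further: 0% = median of neutral control wells and 100% = median of IBMX positive control wells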
S100A4 MyoIIA = inhibitors of human S100A4 binding to myosin IIA peptide. P26447. S100A4/TAMRA-MyoIIA peptide fluorescence polarization. inhibition, % at 10.7 µM. actives 0.14% (n = 360,000);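 active means mean inhibition of at least 70% across replicates, with every replicate also reaching that level; inconclusive means mean inhibition reaches 70% but some replicates fall short; inactive means mean inhibition below 70%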
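Material: S100A4 monomer (human). Medium: Calcium-containing HEPES buffer, pH 7.2. Probe or stimulus: labelled myosin peptide probe, 5 nM. Compound dosing: one concentration per compound. Timing: polarization read 5 min after assay mix addition, stable 5–60 min. Benchmarks: DMSO as neutral control, TFP as positive control.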
RAD54 inh = blocks human RAD54 Holliday junction branch migration; Q92698; FAM/BHQ fluorescence; inhibition, % at 10.4 µM; actives 0.14% (n = 360,000);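 active means mean normalized replicate activity at least 40 and at least half of replicates scoring 40 or more; inconclusive means only one of the two criteria met; inactive means mean below 40 and under half of replicates reaching 40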;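 further: 0% = median of neutral control wells and 100% = median of positive control wells; inhibitors cause a drop in the FAM fluorescence signal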
Target sequence (Q92698 whole entry, looked up): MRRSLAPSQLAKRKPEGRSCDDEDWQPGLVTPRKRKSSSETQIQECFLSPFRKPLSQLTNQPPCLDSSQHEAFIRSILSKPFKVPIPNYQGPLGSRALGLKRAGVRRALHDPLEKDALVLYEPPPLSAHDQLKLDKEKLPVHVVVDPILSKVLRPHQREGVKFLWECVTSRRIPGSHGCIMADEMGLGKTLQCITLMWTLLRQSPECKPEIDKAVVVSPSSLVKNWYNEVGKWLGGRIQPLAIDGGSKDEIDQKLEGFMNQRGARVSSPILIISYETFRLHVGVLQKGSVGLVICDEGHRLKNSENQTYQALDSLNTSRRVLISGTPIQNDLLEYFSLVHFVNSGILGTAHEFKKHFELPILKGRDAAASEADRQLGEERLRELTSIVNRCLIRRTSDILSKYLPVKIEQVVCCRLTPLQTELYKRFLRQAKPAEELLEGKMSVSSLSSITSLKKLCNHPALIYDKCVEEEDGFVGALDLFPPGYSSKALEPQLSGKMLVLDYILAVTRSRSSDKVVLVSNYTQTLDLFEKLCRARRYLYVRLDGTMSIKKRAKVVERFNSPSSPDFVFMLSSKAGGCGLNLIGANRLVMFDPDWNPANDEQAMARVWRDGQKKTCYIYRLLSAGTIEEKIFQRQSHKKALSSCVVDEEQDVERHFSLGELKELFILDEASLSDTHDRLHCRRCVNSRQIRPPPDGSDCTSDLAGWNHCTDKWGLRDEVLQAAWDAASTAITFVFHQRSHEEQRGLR
* marks the source's active call; other numbers are inactive results; i = inactive; ? = inconclusive; · = no result shown; ! = repeats disagree.

SMILES	MLL AF4-AF9 inh	RAD52 anneal inh	GSIS activator	S100A4 MyoIIA	RAD54 inh
COc1ccc2c3c([nH]c2c1)[C@@H](CO)N(C(=O)Nc1cccc(F)c1)CC31CCN(CC2CC2)CC1	25*	-5	-9	0	·
O=C([C@@H]1[C@@H](CO)[C@@H]2Cn3c(cccc3=O)[C@H]1N2Cc1cocn1)N1CCCCC1	1	6	8	32	-4
COCC(=O)N(C)C[C@H]1Oc2cc(C#C[C@@H](C)O)ccc2S(=O)(=O)N([C@H](C)CO)C[C@@H]1C	-1	0	12	-5	-10
CCN(CC)c1ccc(NC(=O)CSc2nc3nc(C)cc(C)c3c(=O)[nH]2)cc1	-10	-11	42*	-11	12
COc1ccc(C(=O)CSc2nnc(CNc3ccc(C)cc3C)o2)cc1	·	·	59*	·	2
COc1ccc2sc3c(=O)[nH]c4ccccc4c3c2c1	·	·	103*	·	7
CC(=O)N1[C@@H]2c3ccc(-c4ccncc4)c(=O)n3C[C@H]1[C@H](CO)[C@H]2C(=O)NC1Cc2ccccc2C1	-9	-5	12	-2	9
COc1ccc(C(=O)Nc2cccnc2Cl)cc1OC	-31	-2	47*	-1	3
CCc1cnc(N2[C@H](CO)[C@@H](c3ccc(C#CC(C)C)cc3)[C@@H]2C#N)s1	5	-47	-10	3	5
Nc1ccc(Nc2ccc([N+](=O)[O-])cc2[N+](=O)[O-])cc1	27*	-2	-6	-2	·
O=C(NC1CCCCC1)N1CC(=O)N2[C@H](CO)[C@H](c3ccc(-c4cccc(F)c4)cc3)[C@H]2C1	-3	9	-22	-2	·
O=C(CSc1ncnc2c1nnn2Cc1ccc(F)cc1)NCC1CCCO1 (centres undefined)	-1	-22	-6	74*	3
O=C1NC(Cc2ccc(Cl)cc2)COCc2cnnn2CCC1c1ccccc1 (centres undefined)	7	15	13	90*	·
Cc1cc(C(=O)NC(C)CCC(C)C)c2ccccc2n1 (centres undefined)	-2	-8	56*	1	·
C[C@H](CO)N1C[C@H](C)[C@@H](CN(C)Cc2ccc(Oc3ccccc3)cc2)Oc2ccc(NS(C)(=O)=O)cc2CC1=O	10	-12	-5	-1	1
Cc1ccc2nc(-c3ccc(NC(=O)COC(=O)c4ccc(Br)o4)cc3)sc2c1	·	·	1	·	-3
O=[N+]([O-])c1ccc(COc2ccc(-c3[nH]ncc3-c3ccc(Cl)cc3)c(O)c2)cc1	·	·	41*	·	3
C[C@@H]1CN([C@H](C)CO)C(=O)c2cc(-c3ccc(F)cc3)cnc2O[C@H]1CN(C)C(=O)Cc1ccccc1	-2	8	-15	22	-15
Cc1ccc(CC2(OCCN(C)C)CCC(C(C)(C)C)CC2)cc1 (centres undefined)	16	43	750*	-7	·
Cc1cccc(-c2nnn3c2nc(NCCc2ccc(S(N)(=O)=O)cc2)c2ccccc23)c1	·	·	5	·	1
Cc1cccn2c(=O)nc(SCC(=O)N3CCCCC3)nc12	-26	2	43*	-8	·
CCNc1nc(NCC)nc(N(C)/N=C/c2ccco2)n1	-2	-8	62*	-1	-13
C[C@H](CO)N1C[C@H](C)[C@@H](CN(C)Cc2ccc(C(F)(F)F)cc2)Oc2ccc(N(C)C)cc2CC1=O	33*	4	-36	14	1
O=C(c1ccccc1F)N1CC(=O)N2[C@@H](CO)[C@H](c3ccc(C#Cc4ccccc4)cc3)[C@@H]2C1	-4	-36	4	79*	·
CCOc1ccc(/C=N/NC(=O)c2ccccc2C)cc1CN1CC2CC(C1)c1cccc(=O)n1C2 (centres undefined)	·	-6	5	94*	-15
SMILES	MLL AF4-AF9 inh	RAD52 anneal inh	GSIS activator	S100A4 MyoIIA	RAD54 inh
Cc1ccc(S(=O)(=O)N2C[C@@H](O)COC[C@@H]3O[C@@H](CC(=O)NCC4CCCCC4)CC[C@H]32)cc1	20	60*	1	12	7
Cc1ccccc1/C=N/Nc1nc2ccccc2[nH]1	5	-5	-10	10	·
C=CC(=O)Nc1cccc(Oc2ccnc(Nc3ccc(N4CCN(C)CC4)cc3)n2)c1	70*	93*	-14	2	?
CC(=O)NCCNC(=O)CNC(=O)c1ccc(Cl)cc1	·	·	47*	·	·
COCC(=O)N1CC2(C1)CN(Cc1ccc3c(c1)OCO3)[C@@H](CO)c1c2c2ccc(OC)cc2n1C	1	-3	1	-3	·
CNC[C@H]1Oc2cc(-c3ccc(C#N)cc3)ccc2S(=O)(=O)N([C@H](C)CO)C[C@@H]1C	3	-27	4	-15	-1
C[C@@H]1CN([C@H](C)CO)C(=O)Cc2cc(N(C)C)ccc2O[C@@H]1CN(C)Cc1ccc(Oc2ccccc2)cc1	51*	3	24	-1	-3
O=C(CSc1ccc(-c2ccco2)nn1)NC1CCCCC1	0	0	1	7	·
CCC(=O)N1C[C@@H](O)COC[C@H]2O[C@H](CC(=O)NC)CC[C@@H]21	-4	-9	12	0	0
CO[C@@H]1CN(C)C(=O)c2cc(NC(=O)Cc3ccccc3)ccc2OC[C@@H](C)N(CC2CC2)C[C@@H]1C	1	15	3	-2	3
Cc1ccc(S(=O)(=O)Nc2nc(C)cc(NN)n2)cc1	-1	-16	46*	-11	·
COCCCNC(=O)c1ccc2c3c(onc13)-c1ccccc1C2=O	·	·	·	·	16
C[C@@H]1CN([C@@H](C)CO)C(=O)c2cc(C#CC(C)(C)O)cnc2O[C@H]1CN(C)Cc1cncnc1	-2	2	0	-7	-2
Cn1ccc2c(N3CCOCC3)cc3c(c21)C1CCC3C1 (centres undefined)	26*	-10	·	0	-12
CO[C@H]1CN(C)C(=O)c2ccc(NC(=O)Nc3cc(Cl)cc(Cl)c3)cc2OC[C@H](C)NC[C@H]1C	18	54*	6	9	5
C[C@H]1CCCCO[C@H](CN(C)Cc2ccc(C(F)(F)F)cc2)[C@@H](C)CN([C@@H](C)CO)C(=O)c2cc(NC(=O)Nc3ccc4c(c3)OCO4)ccc2O1	2	7	-10	153*	-17
O=C(C1CCOCC1)N1CC2(C1)[C@@H](c1ccccc1)[C@H](CO)N2Cc1ccccc1F	-10	8	7	-5	·
Cc1[nH]n(-c2ccccc2)c(=O)c1N=Nc1ccc2c(c1)OCCO2	2	-7	-5	-3	·
Clc1ccccc1/C=N/N1CCN(Cc2ccccc2)CC1	34*	9	-17	-1	0
CO[C@@H]1CN(C)C(=O)c2ccc(NC(C)=O)cc2OC[C@H](C)N(Cc2ccccc2F)C[C@@H]1C	·	·	-7	·	·
C[C@@H]1CCCCO[C@@H](CN(C)C(=O)CCCN(C)C)[C@H](C)CN([C@@H](C)CO)C(=O)c2cc(NS(=O)(=O)c3ccc(F)cc3)ccc2O1	0	1	22	3	0
C[C@@H]1CN([C@@H](C)CO)C(=O)CCCn2cc(nn2)CO[C@H]1CN(C)S(=O)(=O)c1ccc(Oc2ccccc2)cc1	-1	14	23	82*!	2
COc1ccc2c3c(n(C)c2c1)[C@@H](CO)NCC31CN(CC2CC2)C1	16	56*	22	-8	·

Compound activity deposited in PubChem by Broad Institute.
